The source made the active and inactive calls. No cut-off for these calls is given here.

We go through one molecule from ChEMBL document CHEMBL5230177, “Inactivation of myostatin by photooxygenation using functionalized d-peptides” (RSC Med Chem, 2023).

Data set [1] concerns the target Growth/differentiation factor 8 (Homo sapiens) (UniProt O14793). The data set is described as follows: Photo-oxygenation of human recombinant Myostatin expressed in Escherichia coli cells assessed as oxygen adduct formation in myostatin peak fragment 79-90 at 3 uM measured after photoirradiation for 30 mins using LED by MALDI-TOF-MS analysis. An outline of the steps: (§1)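 Myostatin stock (8 μM in 1 mM HCl) diluted to 1 μM in 10 mM phosphate, pH 7.4. Functionalized peptide (final 3 μM) or methylene blue (final 1 μM) added. Irradiated 30 min with 730 nm LED (14 mW) at room temperature. Then 50 mM DTT reduction (37 °C, 0.5 h), Lys-C digestion (1/20 w/w, 37 °C, 2.5 h), ZipTip desalting, MALDI-TOF MS of fragments.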

The target is the same in data set [2]. The data set can be described thus: Photo-oxygenation of human recombinant Myostatin expressed in Escherichia coli cells assessed as oxygen adduct formation in myostatin peak fragment 55-78 at 3 uM measured after photoirradiation for 30 mins using LED by MALDI-TOF-MS analysis. An outline of the steps:
as §1

Data set [3] shares this target. The data set can be described thus: Photo-oxygenation of human recombinant Myostatin expressed in Escherichia coli cells assessed as oxygen adduct formation in myostatin peak fragment 40-54 at 3 uM measured after photoirradiation for 30 mins using LED by MALDI-TOF-MS analysis. An outline of the steps:
as §1

For data set [4], the target named is Amyloid-beta precursor protein (Homo sapiens) (UniProt P05067). The data set is described as follows: Photo-oxygenation of human Amyloid beta (1 to 42) assessed as oxygen adduct formation at 3 uM measured after photoirradiation for 30 mins using LED by MALDI-TOF-MS analysis. In a few lines:
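Aβ1-42 formed in situ from isopeptide stock (250 μM in 0.1% TFA, ultracentrifuged), diluted to 20 μM in 10 mM phosphate, pH 7.4. Functionalized peptide (final 3 μM) or methylene blue (final 1 μM) added. Irradiated with 730 nm LED (14 mW, 3–5 cm) at room temperature. Reduced with 50 mM DTT (37 °C, 0.5 h), Lys-C digested (1/20 w/w, 37 °C, 2.5 h), desalted, analysed by MALDI-TOF MS.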

For data set [5], the target named is Growth/differentiation factor 8 (Homo sapiens) (UniProt O14793). The data set can be described thus: Photo-oxygenation mediated inactivation of human recombinant Myostatin expressed in Escherichia coli cells assessed as residual activity at 3 nM photoirradiated for 30 mins using LED followed by incubation with luciferase reporter transfected HEK293 cells for 4 hrs by luciferase reporter gene assay. The following applies: time 4.5 hrs. An outline of the steps:
(§2)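 Myostatin (1 μM in 10 mM phosphate, pH 7.4, with or without peptide) diluted in serum-free DMEM to 0.6 nM, irradiated at 730 nm for 30 min, then added to HEK293 cells. Cells were transfected 24 h with SBE-luc2P reporter plus TK-Renilla control, then held 8 h in serum/phenol red-free DMEM. Exposure 4 h, PBS wash, dual-luciferase read-out. Triplicate, mean ± s.d. (n = 3), Tukey's test.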

The target is the same in data set [6]. The data set is described as follows: Inactivation of human recombinant Myostatin expressed in Escherichia coli cells at 3 nM incubated with luciferase reporter transfected HEK293 cells for 4 hrs by luciferase reporter gene assay.
Data set [7] has as its target T1, Growth/differentiation factor 8 (Homo sapiens, UniProt O14793).
T1 sequence (O14793 whole entry): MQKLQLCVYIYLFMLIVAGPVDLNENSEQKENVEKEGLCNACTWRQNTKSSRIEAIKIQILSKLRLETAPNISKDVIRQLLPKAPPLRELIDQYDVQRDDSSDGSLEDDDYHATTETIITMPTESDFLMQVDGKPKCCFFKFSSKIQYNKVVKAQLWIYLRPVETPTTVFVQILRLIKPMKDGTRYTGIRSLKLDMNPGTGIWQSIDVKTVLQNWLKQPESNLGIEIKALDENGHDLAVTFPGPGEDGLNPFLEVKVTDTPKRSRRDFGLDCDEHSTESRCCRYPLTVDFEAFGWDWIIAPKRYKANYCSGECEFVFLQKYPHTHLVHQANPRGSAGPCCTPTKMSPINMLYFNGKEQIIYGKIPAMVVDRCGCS
The data set can be described thus: Photo-oxygenation mediated inactivation of human recombinant Myostatin expressed in Escherichia coli cells photoirradiated for 30 mins using LED followed by incubation with luciferase reporter transfected HEK293 cells for 4 hrs by luciferase reporter gene assay. In a few lines:
as §2

In data set [8] the test system is HEK293. The data set can be described thus: Phototoxicity against human HEK293 cells assessed as reduction in cell viability at 3 uM photoirradiated for 30 mins using LED followed by incubation with compound for 24 hrs by WST-1 assay. The format is toxicity, cell-based. To be noted: hek293, 24.5 h, time 1470 min. An outline of the steps:
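HEK293 cells grown in DMEM with 10% FBS and non-essential amino acids at 37 °C, 5% CO2, seeded 2.0×10^4 cells/well. After 48 h, medium switched to serum- and phenol red-free DMEM containing 3 μM peptide or methylene blue. Cells irradiated with LED (λmax 730 nm, 30 min), then incubated 24 h. Viability read by WST-1; Student's t-test.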

The subject of data set [9] is trypsin (Sus scrofa). The data set is described as follows: Stability of the compound assessed as trypsin (porcine pancreas)-mediated drug degradation at 100 uM measured after 3 hrs by MALDI-TOF-MS analysis.
In data set [10] the test system is chymotrypsin (Bos taurus). The data set is described as follows: Stability of the compound assessed as chymotrypsin (bovine pancreas)-mediated drug degradation at 100 uM measured after 3 hrs by MALDI-TOF-MS analysis.

Amyloid-beta precursor protein (Homo sapiens), sequence (P05067 whole entry): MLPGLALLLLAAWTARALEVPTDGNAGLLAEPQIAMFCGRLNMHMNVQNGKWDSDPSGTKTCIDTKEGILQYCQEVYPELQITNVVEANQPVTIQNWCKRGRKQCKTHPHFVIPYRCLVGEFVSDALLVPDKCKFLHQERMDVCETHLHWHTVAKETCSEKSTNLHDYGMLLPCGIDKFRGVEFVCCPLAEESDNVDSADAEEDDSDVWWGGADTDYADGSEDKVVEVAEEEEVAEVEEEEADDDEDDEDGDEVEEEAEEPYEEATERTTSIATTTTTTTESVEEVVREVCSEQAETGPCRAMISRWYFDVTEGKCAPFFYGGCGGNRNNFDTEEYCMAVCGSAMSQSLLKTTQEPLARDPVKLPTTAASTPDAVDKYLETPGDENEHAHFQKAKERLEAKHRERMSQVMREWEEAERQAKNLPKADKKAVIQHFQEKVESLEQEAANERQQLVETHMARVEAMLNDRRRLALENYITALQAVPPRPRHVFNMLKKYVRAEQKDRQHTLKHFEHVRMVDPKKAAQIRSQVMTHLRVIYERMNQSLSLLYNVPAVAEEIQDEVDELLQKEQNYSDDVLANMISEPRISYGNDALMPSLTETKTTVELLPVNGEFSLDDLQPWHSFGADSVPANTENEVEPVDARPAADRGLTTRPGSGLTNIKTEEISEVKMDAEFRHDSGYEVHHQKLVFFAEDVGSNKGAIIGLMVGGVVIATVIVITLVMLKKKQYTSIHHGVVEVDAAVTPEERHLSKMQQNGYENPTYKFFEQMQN

Take `CC[C@@H](C)[C@@H](NC(=O)[C@@H](CCCNC(=N)N)NC(=O)[C@@H](CCc1ccccc1)NC(=O)[C@H](NC(=O)[C@@H](CCCCN)NC(=O)[C@H](NC(=O)[C@@H](CCCNC(=N)N)NC(=O)[C@H](NC(=O)[C@@H](Cc1ccc2ccccc2c1)NC(=O)[C@@H](CCCNC(=N)N)NC(=O)[C@@H](CCCCN)NC(=O)[C@H](NC(=O)[C@@H](CCCNC(=N)N)NC(=O)[C@@H](CC(C)C)NC(=O)CCc1cn(CCN2CCCc3cc(/C=C/C4=C(Br)C(/C=C/c5cc6c7c(c5)CCCN7CCC6)=[O+][B-](F)(C(F)(F)F)O4)ccc32)nn1)C1CCCCC1)[C@H](C)CC)C1CCCCC1)[C@H](C)CC)C(=O)N[C@H](Cc1ccc(O)cc1)C(=O)N[C@H](CCc1ccccc1)C(N)=O` (stereo not given in full): the outcome in data set [1] and in [2] was Active. Also, the result in data set [3] and in data set [4] was inactive. The Activity was 41% in [5] and “Non-Toxic” in data set [8]. The inhibition entry in data set [6] was “inactive”. The half-inhibitory concentration (IC50) in data set [7] is 0.89 nM. The Stability result in [9] and in data set [10] was “Stable” in each case.
